Data reported in ChEMBL document CHEMBL1156083, “N,N-Diethyl-4-[(3-hydroxyphenyl)(piperidin-4-yl)amino] benzamide derivatives: the development of diaryl amino piperidines as potent delta opioid receptor agonists with in vivo anti-nociceptive activity in rodent models” (Bioorg Med Chem Lett, 2009).

Assays:
[1] = Half life in rat; assay type: ADME, organism-based; conditions: in vivo
[2] = Bioavailability in rat; assay type: ADME, organism-based; conditions: in vivo
Rattus norvegicus [3] = test: Antihyperalgesic activity against carrageenan-induced inflammatory hyperalgesia in iv dosed Sprague-Dawley rat after 30 mins; assay type: functional
Summary of the method: (§1)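 Sprague-Dawley rats with carrageenan-induced inflammatory hyperalgesia received the compound intravenously across a dose range of 3 to 30. Antinociceptive reversal was measured 30 min after dosing.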

Rattus norvegicus [4] = test: Antihyperalgesic activity against carrageenan-induced inflammatory hyperalgesia in Sprague-Dawley rat at 30 umol/kg, iv after 30 mins; assay type: functional; summary of the method: as §1
Mus musculus [5] = test: Toxicity in CD1 mouse assessed convulsant activity at 4 to 25 umol/kg, iv after 20 mins; assay type: organism-based; conditions: in vivo
Summary of the method: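 CD1 mice were watched for convulsions during the acetic acid writhing experiment, at the intravenous doses used there (4 to 25) and 20 min after dosing.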

Rattus norvegicus [6] = test: Toxicity in Sprague-Dawley rat assessed convulsant activity at 3 to 30 umol/kg, iv after 30 mins; assay type: organism-based; conditions: in vivo, 0.5 h
Summary of the method: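 Sprague-Dawley rats were watched for convulsions during the carrageenan hyperalgesia experiment, at the intravenous doses used there (3 to 30) and 30 min after dosing.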

Mus musculus [7] = test: Toxicity in CD1 mouse assessed hyperactivity at above 30 umol/kg, iv after 20 mins; assay type: organism-based; conditions: in vivo
Rattus norvegicus [8] = test: Toxicity in Sprague-Dawley rat assessed hyperactivity at above 30 umol/kg, iv after 30 mins; assay type: organism-based; conditions: in vivo, 0.5 h
Mus musculus [9] = test: Antinociceptive activity against acetic acid-induced writhing response in iv dosed CD1 mouse after 20 mins; assay type: functional
Summary of the method: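 CD1 mice received the compound intravenously at doses of 4 to 25 before the acetic acid-induced abdominal constriction (writhing) test. Writhing inhibition was scored 20 min after dosing and ED₅₀ was taken from the dose-response. A separate arm was pretreated with the delta-selective antagonist naltrindole.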

Row | Structure (SMILES) | half-life [1] [min] | bioavailability [2] [%] | Activity (Rattus norvegicus [3]) | ED50 (Rattus norvegicus [3]; Rattus norvegicus, Sprague-Dawley, iv, 0.5 h) [µmol/kg] | Activity (Rattus norvegicus [4]) [%] | Activity (Mus musculus [5]) | Activity (Rattus norvegicus [6]) | Activity (Mus musculus [7]) | Activity (Rattus norvegicus [8]) | Activity (Mus musculus [9]) [µmol/kg]
1 | CCN(CC)C(=O)c1ccc(N(c2cccc(O)c2)C2CCN(CCc3ccccc3)CC2)cc1 | 48 | 25 | Dose-dependent effect | 17.5 | 60 | Non-toxic | Non-toxic | Non-toxic | Non-toxic | 
2 | CN1CC[C@]23c4c5ccc(O)c4O[C@H]2[C@@H](O)C=C[C@H]3[C@H]1C5 [MORPHINE] |  |  | 3.1 µmol/kg |  |  |  |  |  |  | 1.5
